From ChEMBL document CHEMBL1145117, “Structures and cytotoxic properties of trichoverroids and their macrolide analogues produced by saltwater culture of Myrothecium verrucaria” (J Med Chem, 2003)

Key:
L1210 [1] = assay: Selectivity was evaluated murine tumor against ZL1210 lymphocytic leukemia cell lines- ZCFU-GM normal bone marrow cell lines at a concentration of 0.24 ug/mL; format: functional, cell-based; conditions: Mus musculus
Summary of the method: (§1)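 Disk diffusion soft agar colony formation assay; sample applied to disk (15 μL); cytotoxicity read as zone units. Differential = zone difference between a solid tumor line (murine Colon38; human colon H116, lung H125) and leukemia (murine L1210, human CEM) or normal bone marrow CFU-GM (murine/human). Solid tumor selective if differential exceeds 250 units.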

UACC-62 = assay: In vitro antitumor activity against melanoma UACC-62 tumor cell lines; format: functional, cell-based, Homo sapiens
colon = assay: Selectivity was evaluated against human ZH116 colon cell lines-CEM lymphocytic leukemia cell lines at a concentration of 0.24 ug/mL; format: functional, cell-based; summary of the method: as §1
MC-38 [2] = assay: Selectivity was evaluated against murine tumor ZC38 colon adenocarcinoma cell lines- ZCFU-GM normal bone marrow cell lines at a concentration of 0.24 ug/mL; format: functional, cell-based; conditions: Mus musculus; summary of the method: as §1
MDA-N = assay: In vitro antitumor activity against breast MDA-N tumor cell lines; format: functional, cell-based, Homo sapiens
Homo sapiens [3] = species: Homo sapiens; assay: Concentration giving 500 zone units against H116 colon tumor cell lines; format: functional
Summary of the method: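 Disk diffusion soft agar colony formation assay on human H116 colon tumor cells. Each sample was applied to a disk as 15 µL, and activity was read as zone units. The value is the sample concentration that gave 500 zone units.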

SK-MEL-2 = assay: In vitro antitumor activity against melanoma SK-MEL-2 tumor cell lines; format: functional, cell-based, Homo sapiens
M14 = assay: In vitro antitumor activity against melanoma M14 tumor cell lines; format: functional, cell-based, Homo sapiens
A549 = assay: In vitro antitumor activity against NSCL A549/ATCC tumor cell lines; format: functional, cell-based, Homo sapiens
MOLT-4 = assay: In vitro antitumor activity against leukemia MOLT-4 tumor cell lines; format: functional, cell-based, Homo sapiens
NCI-H522 = assay: In vitro antitumor activity against NSCL NCI-H522 tumor cell lines; format: functional, cell-based, Homo sapiens
RXF 393 = assay: In vitro antitumor activity against renal RXF 393 tumor cell lines; format: functional, cell-based, Homo sapiens
NCI-H226 = assay: In vitro antitumor activity against NSCL NCI-H226 tumor cell lines; format: functional, cell-based, Homo sapiens
786-0 = assay: In vitro antitumor activity against renal 786-0 tumor cell lines; format: functional, cell-based, Homo sapiens
A498 = assay: In vitro antitumor activity against renal A498 tumor cell lines; format: functional, cell-based, Homo sapiens
MDA-MB-435 = assay: In vitro antitumor activity against breast MDA-MB-435 tumor cell lines; format: functional, cell-based, Homo sapiens
MCF7 = assay: In vitro antitumor activity against breast MCF-7 tumor cell lines; format: functional, cell-based, Homo sapiens
MC-38 [4] = assay: Selectivity was evaluated against Murine tumor ZC38 colon adenocarcinoma cell lines- ZL1210 lymphocytic leukemia cell lines at a concentration of 0.24 ug/mL; format: functional, cell-based; conditions: Mus musculus; summary of the method: as §1
NCI-H125 [5] = assay: Selectivity was evaluated against human ZH125 lung non small cell carcinoma cell lines-CEM lymphocytic leukemia cell lines at a concentration of 0.24 ug/mL; format: functional, cell-based; summary of the method: as §1
HCT-15 = assay: In vitro antitumor activity against colon HCT-15 tumor cell lines; format: functional, cell-based, Homo sapiens
HL-60 = assay: In vitro antitumor activity against leukemia HL-60(TB) tumor cell lines; format: functional, cell-based, Homo sapiens
CCRF-CEM = assay: In vitro antitumor activity against leukemia CCRF-CEM tumor cell lines; format: functional, cell-based, Homo sapiens
Homo sapiens [6] = species: Homo sapiens; assay: (§2) Activity relative to compound 3 (set to 1.0) was evaluated against H116 colon tumor cell lines; format: functional
Summary of the method: (§3)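 Disk diffusion soft agar colony formation assay on human H116 colon tumor cells, with 15 µL of sample applied to a disk and zone units read. Relative activity = (dilution required for 500 zone units × 100)/(mg/mL), normalised to a reference compound set at 1.0.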

HCT-116 = assay: In vitro antitumor activity against colon HCT116 tumor cell lines; format: functional, cell-based, Homo sapiens
COLO 205 = assay: In vitro antitumor activity against colon COLO 205 tumor cell lines; format: functional, cell-based, Homo sapiens
MC-38 [7] = assay: Selectivity was evaluated against murine tumor ZC38 colon adenocarcinoma cell lines- ZCFU-GM normal bone marrow cell lines at a concentration of 550 ug/mL; format: functional, Mus musculus
Summary of the method: (§4)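 Disk diffusion soft agar colony formation assay with zone units read for murine L1210, C38 and CFU-GM (bone marrow) cells and for human H116, H125 and CEM cells. Selectivity is the zone-unit difference between the paired cell lines. A solid tumor minus leukemia or normal difference above 250 units counts as solid tumor selective.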

MC-38 [8] = assay: Selectivity was evaluated against Murine tumor ZC38 colon adenocarcinoma cell lines- ZL1210 lymphocytic leukemia cell lines at a concentration of 550 ug/mL; format: functional, Mus musculus; summary of the method: as §4
L1210 [9] = assay: Selectivity was evaluated murine tumor against ZL1210 lymphocytic leukemia cell lines- ZCFU-GM normal bone marrow cell lines at a concentration of 550 ug/mL; format: functional, Mus musculus; summary of the method: as §4
NCI-H125 [10] = assay: Selectivity was evaluated against human ZH125 lung non small cell carcinoma cell lines-CEM lymphocytic leukemia cell lines at a concentration of 550 ug/mL; format: functional; summary of the method: as §4
[11] = Selectivity was evaluated against human ZH116 colon cell lines-CEM lymphocytic leukemia cell lines at a concentration of 550 ug/mL; format: functional; summary of the method: as §4
[12] = as §2; format: functional, Homo sapiens; summary of the method: as §3

CC(=O)OC[C@]12CCC(C)=C[C@H]1O[C@@H]1[C@H](O)[C@@H](OC(C)=O)[C@@]2(C)[C@]12CO2 [ANGUIDIN]
Selectivity (L1210 [1]): 150 zone unit | IC50 (UACC-62; uacc-62): < 0.001 µM | Selectivity (colon): -100 zone unit | Selectivity (MC-38 [2]): 0 zone unit | IC50 (MDA-N; mda-n): < 0.001 µM | Concentration (Homo sapiens [3]): 0.24 µg/mL | IC50 (SK-MEL-2; sk-mel-2): < 0.001 µM | IC50 (M14; m14): < 0.001 µM | IC50 (A549; a549): < 0.001 µM | IC50 (MOLT-4; molt-4): < 0.001 µM | IC50 (NCI-H522; nci-h522): < 0.001 µM | IC50 (RXF 393; rxf 393): < 0.001 µM | IC50 (NCI-H226; nci-h226): < 0.001 µM | IC50 (786-0): < 0.001 µM | IC50 (A498; a498): < 0.001 µM | IC50 (MDA-MB-435; mda-mb-435): < 0.001 µM | IC50 (MCF7; mcf7): < 0.001 µM | Selectivity (MC-38 [4]): -150 zone unit | Selectivity (NCI-H125 [5]): 0 zone unit | IC50 (HCT-15; hct-15): < 0.001 µM | IC50 (HL-60; hl-60): < 0.001 µM | IC50 (CCRF-CEM; ccrf-cem): < 0.001 µM | Relative activity (Homo sapiens [6]): 423 | IC50 (HCT-116; hct-116): < 0.001 µM | IC50 (COLO 205; colo 205): < 0.001 µM

C/C1=C\C(=O)OC[C@]23CC[C@](C)(O)[C@H]4C[C@@]5(O)[C@H](O[C@H]42)[C@H](O)[C@@H](OC(=O)/C=C\C=C\[C@@H]2O[C@H](C1)O[C@H]2C)[C@]35C [Miophytocen C]
IC50 (UACC-62; Homo sapiens, UACC-62): > 10 µM | IC50 (MDA-N; Homo sapiens, MDA-N): > 10 µM | Selectivity (MC-38 [7]): -50 zone unit | Concentration (Homo sapiens [3]): 550 µg/mL | IC50 (SK-MEL-2; Homo sapiens, SK-MEL-2): > 10 µM | IC50 (M14; Homo sapiens, M14): > 10 µM | IC50 (A549; Homo sapiens, A549): > 10 µM | IC50 (MOLT-4; Homo sapiens, MOLT-4): > 10 µM | IC50 (NCI-H522; Homo sapiens, NCI-H522): > 10 µM | Selectivity (MC-38 [8]): -350 zone unit | IC50 (RXF 393; Homo sapiens, RXF 393): > 10 µM | IC50 (NCI-H226; Homo sapiens, NCI-H226): > 10 µM | Selectivity (L1210 [9]): 300 zone unit | IC50 (786-0; Homo sapiens): > 10 µM | Selectivity (NCI-H125 [10]): -50 zone unit | IC50 (A498; Homo sapiens, A498): > 10 µM | IC50 (MDA-MB-435; Homo sapiens, MDA-MB-435): > 10 µM | IC50 (MCF7; Homo sapiens, MCF7): > 10 µM | IC50 (HCT-15; Homo sapiens, HCT-15): > 10 µM | Selectivity [11]: -50 zone unit | IC50 (HL-60; Homo sapiens, HL-60): > 10 µM | IC50 (CCRF-CEM; Homo sapiens, CCRF-CEM): > 10 µM | Relative activity [12]: 1 | IC50 (HCT-116; Homo sapiens, HCT-116): > 10 µM | IC50 (COLO 205; Homo sapiens, COLO 205): > 10 µM
